Measured values taken from ChEMBL document CHEMBL4699593, “Identification of 2,4-Disubstituted Imidazopyridines as Hemozoin Formation Inhibitors with Fast-Killing Kinetics and In Vivo Efficacy in the Plasmodium falciparum NSG Mouse Model” (J Med Chem, 2020).
Values after ≈ are worked out from the molar mass of the structure shown.

How the values were obtained:
Plasmodium falciparum [1] = assay: Antiplasmodial activity against multidrug-sensitive asexual blood stage Plasmodium falciparum NF54 strain assessed as reduction in parasite growth after 72 hrs by NBT reagent based LDH assay; assay type: functional, organism-based; details: NF54, 72 h
Plasmodium falciparum [2] = assay: Antiplasmodial activity against multidrug-resistant asexual blood stage Plasmodium falciparum K1 strain assessed as reduction in parasite growth after 72 hrs by NBT reagent based LDH assay; assay type: functional, organism-based; details: K1, 72 h
Method in brief: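 Asexual blood-stage K1 (multidrug-resistant) parasites were read out by the parasite lactate dehydrogenase (pLDH) assay. […] Most individual values varied less than 2× (maximum 3×).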

[3] = Aqueous solubility of compound in phosphate buffer saline at pH 6.5 incubated for 20 hrs under shaking condition by shake-flask method based HPLC-DAD analysis; assay type: physicochemical; details: phosphate buffered saline
Method in brief: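 Equilibrium aqueous solubility was measured at pH 6.5 using a miniaturized shake-flask method.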

CHO = assay: Cytotoxicity against CHO cells assessed as reduction in cell viability by MTT assay; assay type: cell-based, Cricetulus griseus; details: chinese hamster
Method in brief: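 Cytotoxicity was measured in Chinese hamster ovary (CHO) cells and reported as CC50. The selectivity index is CC50 divided by NF54 IC50.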

[4] = Apparent intrinsic clearance in mouse liver microsomes at 0.1 uM in presence of NADPH by LC-MS/MS analysis; assay type: ADME, Microsome
Method in brief: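 Compound was incubated with mouse liver microsomes for 30 min. Apparent intrinsic clearance (CL_int,app) is reported in μL/min/mg.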

[5] = Selectivity index, ratio of CC50 for cytotoxicity against CHO cells assessed as reduction in cell viability to IC50 for antiplasmodial activity against multidrug-sensitive Plasmodium falciparum NF54 assessed as reduction in parasite growth; assay type: toxicity, cell-based; details: hamster, read-out: Ratio CC50/IC50
[6] = target: Voltage-gated inwardly rectifying potassium channel KCNH2 (Homo sapiens, UniProt Q12809); assay: Inhibition of human ERG by patch clamp method
Hemozoin = assay: Inhibition of beta-hematin formation assessed as reduction in hemozoin formation incubated for 5 hrs by NP40 detergent-mediated assay
Method in brief: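 Synthetic hemozoin (β-hematin) formation is driven by the detergent Nonidet P-40. Pyridine is then added to detect unreacted hematin. IC50 is derived from this read-out.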

[7] = AUC in Balb/c mouse administered orally; assay type: ADME; details: in vivo, po
Method in brief: (§1)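 Healthy Balb/c mice dosed i.v. or orally. Parameters come from non-compartmental analysis of compound concentration over time. […] Clearance is blood clearance (CL_b).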

[8] = Dissociation constant, pKa of compound; assay type: physicochemical
Plasmodium berghei = assay: Antiplasmodial activity against luciferase-expressing Plasmodium berghei sporozoites liver stage infected in human HepG2 cells expressing GFP-CD81 fusion protein incubated for 48 hrs by luciferase reporter gene based bioluminescence assay; assay type: functional, organism-based; details: HepG2, 48 h
Method in brief: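 Liver-stage activity was measured in vitro with rodent P. berghei sporozoites. Values are the mean of 3 technical replicates from the luciferase assay; individual values varied less than 2×.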

Plasmodium falciparum [9] = assay: Antiplasmodial activity against early stage (I to III) Plasmodium falciparum NF54 gametocytes incubated for 48 hrs under hypoxia condition by luciferase reporter gene assay; assay type: functional, organism-based; details: NF54, 48 h
Plasmodium falciparum [10] = assay: Antiplasmodial activity against late stage (IV/V) Plasmodium falciparum NF54 gametocytes incubated for 48 hrs under hypoxia condition by luciferase reporter gene assay; assay type: functional, organism-based; details: NF54, 48 h
Plasmodium falciparum [11] = assay: Antiplasmodial activity against late stage (IV/V) Plasmodium falciparum NF54 gametocytes at 5 uM incubated for 48 hrs under hypoxia condition by luciferase reporter gene assay relative to control; assay type: functional
Plasmodium falciparum [12] = assay: Antiplasmodial activity against early ring-stage synchronized Plasmodium falciparum assessed as increase in free heme after 32 hrs by Giemsa-staining based haemocytometric counting method; assay type: functional, organism-based
Method in brief: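 Whole-parasite cell fractionation assay run as a dose response. Free heme and hemozoin were measured intracellularly across increasing compound concentrations.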

Plasmodium falciparum [13] = assay: Antiplasmodial activity against early ring-stage synchronized Plasmodium falciparum assessed as decrease in hemozoin formation after 32 hrs by Giemsa-staining based haemocytometric counting method; assay type: functional, organism-based
[14] = Cmax in Balb/C mouse at 2 mg/kg, iv by LC-MS/MS analysis; assay type: ADME, organism-based; design: route intravenous, dose 2 mg/kg; details: in vivo; method in brief: as §1
[15] = Cmax in Balb/C mouse at 20 mg/kg, po by LC-MS/MS analysis; assay type: ADME, organism-based; design: route oral, dose 20 mg/kg; details: in vivo; method in brief: as §1
[16] = Tmax in Balb/C mouse at 20 mg/kg, po by LC-MS/MS analysis; assay type: ADME, organism-based; details: in vivo
Method in brief: (§2)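 Healthy Balb/c mice were given the compound i.v. or orally. Parameters come from non-compartmental analysis: AUC from 0 h to t_last, blood clearance, volume at steady state, terminal half-life, Tmax. Oral bioavailability F is derived from the i.v. and p.o. data.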

[17] = Terminal half life in Balb/C mouse at 2 mg/kg, iv by LC-MS/MS analysis; assay type: ADME, organism-based; details: in vivo, read-out: beta t1/2 (converted); method in brief: as §2
[18] = Terminal half life in Balb/C mouse at 20 mg/kg, po by LC-MS/MS analysis; assay type: ADME, organism-based; details: in vivo, read-out: beta t1/2 (converted); method in brief: as §2
[19] = Clearance in Balb/C mouse blood at 2 mg/kg, iv by LC-MS/MS analysis; assay type: ADME, organism-based; details: whole blood; method in brief: as §1
[20] = Volume of distribution at steady state in Balb/C mouse at 2 mg/kg, iv by LC-MS/MS analysis; assay type: ADME, organism-based; details: in vivo, read-out: Vdss; method in brief: as §2
[21] = AUC (0 to t) in Balb/C mouse at 2 mg/kg, iv by LC-MS/MS analysis; assay type: ADME, organism-based; design: dose 2 mg/kg; details: in vivo; method in brief: as §1
[22] = AUC (0 to t) in Balb/C mouse at 20 mg/kg, po by LC-MS/MS analysis; assay type: ADME, organism-based; design: dose 20 mg/kg; details: in vivo; method in brief: as §1
[23] = Oral bioavailability in Balb/C mouse at 20 mg/kg by LC-MS/MS analysis; assay type: ADME, organism-based; details: in vivo; method in brief: as §2
[24] = Ratio of unbound average drug concentration in Balb/c mouse at 20 mg/kg, po measured at 24 hrs to IC50 for antiplasmodial activity against multidrug-sensitive Plasmodium falciparum NF54 asexual blood stage assessed as reduction in parasite growth after 72 hrs by LDH assay; assay type: organism-based; details: in vivo
[25] = Selectivity ratio of IC50 for antiplasmodial activity against luciferase-expressing Plasmodium berghei sporozoites liver stage infected in human HepG2 cells expressing GFP-CD81 fusion protein to IC50 for antiplasmodial activity against multidrug-sensitive Plasmodium falciparum NF54; assay type: functional

Voltage-gated inwardly rectifying potassium channel KCNH2, sequence (Q12809 whole entry): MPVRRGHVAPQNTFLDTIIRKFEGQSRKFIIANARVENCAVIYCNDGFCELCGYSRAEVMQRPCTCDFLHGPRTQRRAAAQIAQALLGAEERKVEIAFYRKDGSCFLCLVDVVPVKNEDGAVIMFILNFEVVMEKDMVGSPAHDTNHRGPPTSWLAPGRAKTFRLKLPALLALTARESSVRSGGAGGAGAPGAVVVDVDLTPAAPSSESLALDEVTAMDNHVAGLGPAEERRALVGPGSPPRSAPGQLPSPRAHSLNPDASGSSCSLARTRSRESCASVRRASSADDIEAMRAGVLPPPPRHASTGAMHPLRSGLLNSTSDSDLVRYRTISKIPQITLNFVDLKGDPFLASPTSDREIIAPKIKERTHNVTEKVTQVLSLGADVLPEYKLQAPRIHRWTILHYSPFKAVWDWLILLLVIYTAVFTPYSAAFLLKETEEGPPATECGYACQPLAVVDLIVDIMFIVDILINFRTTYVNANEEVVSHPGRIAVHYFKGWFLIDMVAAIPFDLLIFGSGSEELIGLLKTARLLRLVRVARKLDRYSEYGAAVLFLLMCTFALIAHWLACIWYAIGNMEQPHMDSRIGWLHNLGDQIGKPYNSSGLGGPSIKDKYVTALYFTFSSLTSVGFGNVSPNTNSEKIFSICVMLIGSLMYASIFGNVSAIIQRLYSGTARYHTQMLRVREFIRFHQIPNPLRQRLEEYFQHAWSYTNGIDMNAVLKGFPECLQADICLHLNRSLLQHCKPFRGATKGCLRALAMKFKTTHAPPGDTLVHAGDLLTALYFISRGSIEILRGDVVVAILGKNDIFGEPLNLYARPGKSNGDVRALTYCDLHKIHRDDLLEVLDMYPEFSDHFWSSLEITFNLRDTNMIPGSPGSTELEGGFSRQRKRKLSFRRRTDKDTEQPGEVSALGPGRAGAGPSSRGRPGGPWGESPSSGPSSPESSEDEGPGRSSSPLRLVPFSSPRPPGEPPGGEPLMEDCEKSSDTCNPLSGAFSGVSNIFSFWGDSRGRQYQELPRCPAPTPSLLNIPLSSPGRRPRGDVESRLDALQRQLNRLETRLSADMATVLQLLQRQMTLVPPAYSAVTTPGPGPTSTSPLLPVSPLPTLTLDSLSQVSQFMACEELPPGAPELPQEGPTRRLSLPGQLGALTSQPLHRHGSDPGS

Row | SMILES | IC50 (Plasmodium falciparum [1]) [nM] | IC50 (Plasmodium falciparum [2]) [nM] | solubility thermodynamic at 20 h [3] [µM] | CC50 (CHO) [nM] | selectivity ratio [5] | IC50 [6] [nM] | other results
1 | CN1CCC(N2CCCN(c3nccc4[nH]c(-c5ccc(F)c(F)c5)nc34)CC2)CC1 | 35 | 220 | 200 (≈ 85.3 µg/mL) | 17000 | 490 |  | CLH [4]: > 200 µL/min/mg
2 | CN1CCN(CC2CCN(c3nccc4[nH]c(-c5ccc(F)c(F)c5)nc34)CC2)CC1 | < 20 | 27 | 195 (≈ 83.2 µg/mL) | 7400 | 370 |  | 
3 | CN1CCN(C2CCN(c3nccc4[nH]c(-c5cccc(OC(F)(F)F)c5)nc34)CC2)CC1 | 64 | 91 | 190 (≈ 87.5 µg/mL) | 3000 | 47 |  | 
4 | CN1CCN(CC2CCN(c3cccc4[nH]c(-c5cc(F)cc(F)c5)nc34)CC2)CC1 | 830 | 1500 | 200 (≈ 85.1 µg/mL) | 22000 |  | > 30000 | 
5 | CN1CCN(C(=O)C2CCN(c3nccc4[nH]c(-c5ccc(F)c(F)c5)nc34)CC2)CC1 | 100 | 380 | 200 (≈ 88.1 µg/mL) | > 50000 |  | 12000 | 
6 | CN1CCN(CC2CCN(c3nncc4[nH]c(-c5cc(F)cc(F)c5)nc34)CC2)CC1 | 580 | 2900 | 190 (≈ 81.2 µg/mL) |  |  |  | IC50 (Hemozoin): 25000 nM
7 | CN1CCN(CC2CCN(c3nccc4[nH]c(-c5cc(F)cc(F)c5)cc34)CC2)CC1 | 14 | 92 | 140 (≈ 59.6 µg/mL) | 2600 |  | 5000 | 
8 | Fc1ccc(-c2nc3c(N4CCNCC4)nccc3[nH]2)cc1F | 170 | 970 | 150 (≈ 47.3 µg/mL) | 8100 |  | 3400 | 
9 | CS(=O)(=O)c1ccc(-c2cnc(N)c(-c3ccc(C(F)(F)F)nc3)c2)cc1 [MMV-048] |  |  |  |  |  |  | AUC [7]: 465 µM·h
10 | Fc1cc(F)cc(-c2nc3c(N4CCC(N5CCOCC5)CC4)nccc3[nH]2)c1 |  |  |  |  |  |  | pKa [8]: 7.4
11 | NC1CCN(c2nccc3[nH]c(-c4cccc(OC(F)(F)F)c4)nc23)CC1 | 73 | 1200 | 200 (≈ 75.5 µg/mL) | 42000 |  |  | IC50 (Plasmodium berghei): 14000 nM; IC50 (Plasmodium falciparum [9]): 780 nM; IC50 (Plasmodium falciparum [10]): 2800 nM; inhibition at 5 µM (Plasmodium falciparum [11]): 95%; IC50 (Hemozoin): 148000 nM; Activity (Plasmodium falciparum [12]): Dose-dependent effect; Activity (Plasmodium falciparum [13]): Dose-dependent effect
12 | Fc1ccc(-c2nc3c(N4CCC(CN5CCOCC5)CC4)nccc3[nH]2)cc1F | 51 | 120 | 85 (≈ 35.1 µg/mL) | 35000 | 690 | ≤ 3000 | IC50 (Plasmodium berghei): 290 nM; IC50 (Plasmodium falciparum [9]): 1300 nM; inhibition at 5 µM (Plasmodium falciparum [11]): 0%; Cmax [14]: 300 nM; Cmax [15]: 3700 nM; Tmax [16]: 0.7 h; half-life [17]: 25.8 h; half-life [18]: 13.5 h; clearance [19]: 19.6 mL/min/kg; Vd [20]: 20 L/kg; AUCt [21]: 4.17 µM·h; AUCt [22]: 34.6 µM·h; bioavailability [23]: 83%; Ratio [24]: 4.6; Ratio IC50 [25]: <=6
